# From PubChem
# Rtt109 Vps75: inhibitors of C. albicans Rtt109/Vps75 HAT, primary screen, biochemical, ThioGlo CoA-SH fluorescence, plate reader. Histone acetyltransferase RTT109 (Candida albicans (strain SC5314 / ATCC MYA-2876)), …. purified Rtt109/Vps75, 4 h. inhibition, % at 34.9 µM. 330,000 tested, 0.16% active. AID 540336, 2011;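 active = inhibition of at least 50% in every replicate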
# Target sequence (Q5AAJ8 whole entry, looked up): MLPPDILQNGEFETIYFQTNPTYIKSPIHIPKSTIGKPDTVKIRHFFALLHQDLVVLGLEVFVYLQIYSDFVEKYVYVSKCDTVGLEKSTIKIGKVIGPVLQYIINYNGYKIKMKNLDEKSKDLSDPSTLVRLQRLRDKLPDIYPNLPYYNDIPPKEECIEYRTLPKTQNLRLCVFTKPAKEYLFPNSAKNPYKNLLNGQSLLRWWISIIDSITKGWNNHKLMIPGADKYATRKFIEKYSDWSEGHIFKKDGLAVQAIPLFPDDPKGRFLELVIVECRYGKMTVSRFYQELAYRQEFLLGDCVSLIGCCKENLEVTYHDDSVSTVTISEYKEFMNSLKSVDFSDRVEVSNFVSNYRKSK
# PfHsp90 set2: growth inhibition of PfHsp90-expressing yeast, primary screen, antimalarial PfHsp90 inhibitor project, S. cerevisiae, BacTiter-Glo luminescence, single point, set 2; BacTiter-Glo ATP, 48 h; yeast lacking PDR1 and PDR3 efflux regulators; inhibition, % at 9.4 µM; 310,000 tested, 0.32% active;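 active = every replicate shows inhibition above about 80%, whatever the replicate mean, limit read from the data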;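 also: 0% = DMSO neutral controls and 100% = 20 µM radicicol positive controls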
# SKKanGAS inh: S. pyogenes SKKanGAS growth inhibitors in kanamycin, primary screen, streptokinase expression inhibitor project, SKKanGAS strain, BacTiter-Glo luminescence. AID 1662, 2009. inhibition, % at 7.5 µM. 300,000 tested, 1.3% active. 6 h;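 active = mean replicate score, as percent of positive control median, at least 50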;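 also: strain carries kanamycin resistance gene driven by streptokinase promoter and grows in 40 µg/ml kanamycin; loss of luminescence reflects streptokinase promoter inhibition or plain growth inhibition; 0% = median of DMSO wells and 100% = positive control at its reference dose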
# CSC inhib: cancer stem cell viability inhibitors, primary screen, luminescence | inhibition, % at 7.5 µM | 300,000 tested, 1.1% active | cancer stem cell-like cells viability; in the data active = inhibition above about 75%; tested in HMLE shEcad cells
# PglD inh: C. jejuni PglD acetyltransferase inhibitors, primary screen, biochemical, DTNB colorimetric, single point. purified PglD enzyme, DTNB colorimetric CoA detection. inhibition, % at 12.5 µM. 360,000 tested, 0.098% active; in the data active = inhibition above about 16%, passing the limit was not always enough
# FN deposit inh: inhibitors of fibronectin matrix deposition, primary screen, AH1F cells, Alexa488-fibronectin fluorescence, plate reader | AID 743247, 2014 | 350,000 tested, 0.086% active | AH1F fibroblasts, overnight | inhibition, % at 12.6 µM;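 active = mean inhibition across replicates of 30% or more, regardless of how many single replicates reach that level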;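 also: positive control wells lacked labelled fibronectin entirely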
#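 Assay system: AH1F fibroblasts / Quantity: 10000 cells per well / Medium: DMEM plus 2% serum, read in PBS / Reagent: labelled fibronectin 24 nM / Dosing: single dose, pinned / Times: 1 h cell attachment, overnight exposure to compound and label / Signal: fluorescence, ex 485 nm, em 525 nm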
# Active calls of the source: *; u = inconclusive; x = no result shown; + = active, no number. An excerpt weighted towards active compounds, which were near 1.7% of everything screened.
SMILES,Rtt109 Vps75,PfHsp90 set2,SKKanGAS inh,CSC inhib,PglD inh,FN deposit inh
CCCc1cc(=O)n2[nH]c(C)c(-c3ccccc3)c2n1,-6,-9,6,2,7,x
Cc1cc(N2CCN(c3cccc(C)c3C)CC2)nc(-c2ccccc2)n1,-5,135*,21,-3,x,x
Cc1ccccc1NC(=O)C[C@H]1CC[C@H]2[C@@H](COc3ccc(NC(=O)c4ccc(Cl)cc4)cc3C(=O)N2C)O1,x,x,x,x,x,-12
CC1=C/C(=N\OS(=O)(=O)c2ccccc2)C(C)=CC1=O,-3,105*,x,118*,-4,x
Cc1c(C(=O)Nc2nccs2)sc2nc(-c3cccs3)cc(C(F)(F)F)c12,4,x,95*,25,x,7
NS(=O)(=O)c1ccc(CNC(=O)C2(c3ccc(Cl)cc3)CC2)cc1,1,1,-2,-8,1,-1
O=C(Nc1ccccc1)N1CC(=O)N2[C@H](C1)[C@H](c1ccc(C#CC3CCCC3)cc1)[C@@H]2CO,x,x,x,x,x,-6
Cc1ccc(S(=O)(=O)Nc2ccc(O)c(Sc3ncn[nH]3)c2)cc1,0,20,-6,4,-3,-22
CC(NC(=O)CCc1nnc(C2(c3ccc(Cl)cc3)CCC2)o1)C1CC1 (stereo not drawn),0,10,-8,-9,x,4
Cc1ccc(N=Cc2cc(Cc3ccccc3Cl)cc([N+](=O)[O-])c2O)c(O)c1,15,111*,u,70,x,x
COc1ccc(N2C(N)=NC(N)=NC2(C)C)cc1,-4,x,73*,-15,-6,-6
O=C(C[C@H]1C=C[C@@H](NC(=O)Nc2ccc(F)cc2)[C@@H](CO)O1)NCc1cccc(F)c1,x,x,x,x,2,-1
CCOc1ccc2oc(C(=O)NNC(=O)c3ccccc3O)c(C)c2c1,-2,3,69*,x,-6,x
C[C@@H]1CN([C@H](C)CO)C(=O)c2cc(NC(=O)NC3CCCCC3)ccc2O[C@H]1CN(C)C,x,x,x,x,0,x
Cc1nc(Nc2ccc(Cl)cc2Cl)sc1C(=O)Nc1ccccc1,-5,12,-16,83*,x,2
O=C(/C=C/c1ccccc1)NC(=O)c1ccccc1O,6,13,-2,8,-2,-6
Cc1ccccc1OCC(=O)NNC(=S)NC(=O)c1ccco1,-11,u,115*,x,-3,-4
CC(C)(C)c1ccc(OC(=O)c2cccnc2)cc1,-17,-20,-5,-11,2,1
O=C1c2cccc3c([N+](=O)[O-])ccc(c23)C(=O)N1c1nccs1,2,x,4,79*,0,-4
CCOc1ccc(NC(=O)CSc2nnc(Cc3ccccc3)c(=O)n2N)cc1,-7,-8,55*,x,1,-3
CCCC(=O)Nc1ccc2c(c1)C(=O)N(C)C[C@H](OC)[C@@H](C)CN(CCC(F)(F)F)[C@H](C)CO2,x,x,x,x,5,-9
CCCCN(C)S(=O)(=O)c1ccc(C(=O)Nc2nnc(-c3cccs3)o2)cc1,x,x,101*,111*,x,x
CNC[C@@H]1Oc2ccc(NC(=O)CCC(F)(F)F)cc2C(=O)N([C@@H](C)CO)C[C@H]1C,x,x,x,x,7,3
COc1cccc(/C=N/Nc2ccc([N+](=O)[O-])cn2)c1O,-8,94*,104*,123*,0,2
Cc1ccc(SCc2ccc(C(=O)N3CCCC3)cc2)cc1,5,9,14,13,x,-7
SMILES,Rtt109 Vps75,PfHsp90 set2,SKKanGAS inh,CSC inhib,PglD inh,FN deposit inh
CC(=O)Nc1ccc(SCC(=O)c2cc(C)n(Cc3cccs3)c2C)cc1,-14,-29,4,106*,-6,5
C[C@H](CO)N1C[C@H](C)[C@@H](CN(C)Cc2ccccn2)Oc2cc(C3=CCCC3)ccc2S1(=O)=O,x,x,x,x,-2,6
COc1ccc(O)c(/C=N/NC(=O)c2ccc(OCc3cccc(Br)c3)cc2)c1,-1,x,11,91*,x,-8
CC(=O)N(C)C[C@H]1Oc2cc(C#CC(C)(C)O)ccc2S(=O)(=O)N([C@H](C)CO)C[C@H]1C,x,x,x,x,1,3
C/C(=N\Nc1nc2ccccc2s1)c1ccc(Br)s1,7,115*,92*,84*,x,5
CC(C)=CCc1cc([C@@H]2CC(=O)c3ccc(O)c(CC=C(C)C)c3O2)ccc1O,-5,-72,86*,-8,2,x
COc1cc(C(=O)NC(=S)N(CCc2ccccc2)CCc2ccccc2)cc(OC)c1OC,-15,-28,90*,49,4,3
COc1ccc(S(=O)(=O)Nc2ccc3c(c2)C(=O)N([C@H](C)CO)C[C@H](C)[C@@H](CN(C)C)OCCCC[C@@H](C)O3)cc1,x,x,x,x,4,-6
COc1ccc(Cn2c(SCc3ccc(C)cc3)nc3cc(OC)c(OC)cc3c2=N)cc1Cl,23,41,102*,103*,-4,1
Oc1[nH]c2ccc(Br)cc2c1N=NC(=S)N1CCOCC1,x,-115,89*,u,-1,31*
COc1cc(/C=N/NC(N)=S)ccc1OCc1ccc(C)cc1,x,-4,-1,76*,x,x
c1ccc(-c2cn(-c3ccccc3)c3ncnc(N4CCCCC4)c23)cc1,0,5,67*,71,x,5
O=C(c1ccccn1)N1C[C@H]2[C@@H](c3ccccc31)[C@H](CO)N2C(=O)C1CC1,x,x,x,x,2,-6
Cc1cc(NC(=O)CN2CCN(c3ccc(O)cc3)CC2)no1,0,x,-6,28,-6,9
O=C1c2ccccc2CC1(Cc1ccccc1)Cc1ccccc1,1,-26,57*,0,4,-4
CC(C)c1nc2sc3ccccc3c(=O)c2c(=O)n1Cc1ccccc1,12,-13,6,77*,x,1
Cc1cc([N+](=O)[O-])nn1CC(=O)N/N=C/c1ccccc1Br,4,7,-2,-10,x,6
O=C(C#Cc1ccccc1)c1ccc([N+](=O)[O-])cc1,11,101*,-1,x,-1,-3
CCCC(=O)N1CCN(c2ccc(NC(=O)c3cc4ccccc4o3)cc2Cl)CC1,11,18,37,90*,-1,x
CC(=O)OCC1=C(C(=O)O)N2C(=O)[C@@H](NC(=O)Cc3ccccc3)[C@H]2SC1,-2,-2,x,x,2,x
